Values after ≈ are worked out from the molar mass of the structure shown.
Columns and labels:
Candida tropicalis = test: Antifungal activity against Candida tropicalis after 24 to 72 hrs by broth microdilution method; assay type: functional
In short: (§1)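 Broth microdilution MIC per CLSI M27-A3 (yeasts) or M38-A2 (molds). RPMI 1640 with L-glutamine, without bicarbonate, buffered to pH 7.0 with 0.165 M MOPS. Final test range for the compounds was 0.175–87.5 μM. Incubation at 35°C with visual reading at 24–72 h. MIC was the lowest concentration giving 100% inhibition versus the growth control (azoles 50% or 100%, by organism). Each isolate was run in duplicate in two independent experiments.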

Clavispora lusitaniae = test: Antifungal activity against Candida lusitaniae after 24 to 72 hrs by broth microdilution method; assay type: functional; in short: as §1
[1] = test system: Cryptococcus gattii species complex; test: Antifungal activity against Cryptococcus gattii after 24 to 72 hrs by broth microdilution method; assay type: functional, Cryptococcus bacillisporus; in short: as §1
Candida parapsilosis = test: Antifungal activity against Candida parapsilosis after 24 to 72 hrs by broth microdilution method; assay type: functional; conditions: Lodderomyces parapsilosis; in short: as §1
[2] = test system: Meyerozyma guilliermondii; test: Antifungal activity against Candida guilliermondii after 24 to 72 hrs by broth microdilution method; assay type: functional; in short: as §1
Nakaseomyces glabratus = test: Antifungal activity against Candida glabrata after 24 to 72 hrs by broth microdilution method; assay type: functional; in short: as §1
Candida albicans = test: Antifungal activity against Candida albicans after 24 to 72 hrs by broth microdilution method; assay type: functional
In short: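 CLSI M27-A3 broth microdilution for yeasts in RPMI 1640 with L-glutamine and no bicarbonate, buffered with 0.165 M MOPS to pH 7.0. Compounds were dissolved in water and tested at 0.175–87.5 μM final, 35°C. MIC was read visually at 24–72 h as 100% inhibition versus growth control. For MFC, 30 μl from clear wells went onto SDA at 35°C for 48–72 h, reading the lowest concentration without colonies. Duplicates, two independent runs.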

Pichia kudriavzevii = test: Antifungal activity against Candida krusei after 24 to 72 hrs by broth microdilution method; assay type: functional; in short: as §1
Candida dubliniensis = test: Antifungal activity against Candida dubliniensis after 24 to 72 hrs by broth microdilution method; assay type: functional; in short: as §1
Cryptococcus neoformans = test: Antifungal activity against Cryptococcus neoformans after 24 to 72 hrs by broth microdilution method; assay type: functional; in short: as §1

Compound	MIC (Candida tropicalis)	MIC50 (Candida tropicalis)	MIC90 (Candida tropicalis)	MIC (Clavispora lusitaniae)	MIC50 (Clavispora lusitaniae)	MIC90 (Clavispora lusitaniae)	MIC [1]	MIC50 [1]	MIC90 [1]	MIC (Candida parapsilosis)	MIC50 (Candida parapsilosis)	MIC90 (Candida parapsilosis)	MIC [2]	MIC50 [2]	MIC90 [2]	MIC (Nakaseomyces glabratus)	MIC50 (Nakaseomyces glabratus)	MIC90 (Nakaseomyces glabratus)	MIC (Candida albicans)	MIC50 (Candida albicans)	also measured
CCC(C)n1ncn(-c2ccc(N3CCN(c4ccc(OCC5COC(Cn6cncn6)(c6ccc(Cl)cc6Cl)O5)cc4)CC3)cc2)c1=O (stereo not given) [ITRACONAZOLE]	0.11 µg/mL (≈ 0.156 µM)	0.125 µg/mL (≈ 0.177 µM)	0.25 µg/mL (≈ 0.354 µM)	0.09 µg/mL (≈ 0.128 µM)	0.06 µg/mL (≈ 0.085 µM)	0.25 µg/mL (≈ 0.354 µM)	0.07 µg/mL (≈ 0.0992 µM)	0.06 µg/mL (≈ 0.085 µM)	0.125 µg/mL (≈ 0.177 µM)	0.07 µg/mL (≈ 0.0992 µM)	0.06 µg/mL (≈ 0.085 µM)	0.125 µg/mL (≈ 0.177 µM)	0.5 µg/mL (≈ 0.709 µM)	0.5 µg/mL (≈ 0.709 µM)	1 µg/mL (≈ 1.42 µM)	1.15 µg/mL (≈ 1.63 µM)	0.5 µg/mL (≈ 0.709 µM)	16 µg/mL (≈ 22.7 µM)	0.07 µg/mL (≈ 0.0992 µM)	0.04 µg/mL (≈ 0.0567 µM)	MIC90 (Candida albicans): 0.09 µg/mL (≈ 0.128 µM); MIC (Pichia kudriavzevii): 0.33 µg/mL (≈ 0.468 µM); MIC50 (Pichia kudriavzevii): 0.25 µg/mL (≈ 0.354 µM); MIC90 (Pichia kudriavzevii): 0.5 µg/mL (≈ 0.709 µM); MIC (Candida dubliniensis): 0.028 µg/mL (≈ 0.0397 µM); MIC50 (Candida dubliniensis): 0.03 µg/mL (≈ 0.0425 µM); MIC90 (Candida dubliniensis): 0.06 µg/mL (≈ 0.085 µM); MIC (Cryptococcus neoformans): 0.06 µg/mL (≈ 0.085 µM); MIC50 (Cryptococcus neoformans): 0.06 µg/mL (≈ 0.085 µM); MIC90 (Cryptococcus neoformans): 0.125 µg/mL (≈ 0.177 µM)
CC[C@@H]([C@H](C)O)n1ncn(-c2ccc(N3CCN(c4ccc(OC[C@@H]5CO[C@@](Cn6cncn6)(c6ccc(F)cc6F)C5)cc4)CC3)cc2)c1=O [POSACONAZOLE]	0.061 µg/mL (≈ 0.087 µM)	0.06 µg/mL (≈ 0.0856 µM)	0.25 µg/mL (≈ 0.357 µM)	0.015 µg/mL (≈ 0.0214 µM)	0.016 µg/mL (≈ 0.0228 µM)	0.03 µg/mL (≈ 0.0428 µM)	0.04 µg/mL (≈ 0.0571 µM)	0.03 µg/mL (≈ 0.0428 µM)	0.06 µg/mL (≈ 0.0856 µM)	0.049 µg/mL (≈ 0.0699 µM)	0.06 µg/mL (≈ 0.0856 µM)	0.06 µg/mL (≈ 0.0856 µM)	0.14 µg/mL (≈ 0.2 µM)	0.125 µg/mL (≈ 0.178 µM)	0.25 µg/mL (≈ 0.357 µM)	1.23 µg/mL (≈ 1.76 µM)	1 µg/mL (≈ 1.43 µM)	8 µg/mL (≈ 11.4 µM)	0.04 µg/mL (≈ 0.0571 µM)	0.02 µg/mL (≈ 0.0285 µM)	MIC90 (Candida albicans): 0.18 µg/mL (≈ 0.257 µM); MIC (Pichia kudriavzevii): 0.18 µg/mL (≈ 0.257 µM); MIC50 (Pichia kudriavzevii): 0.125 µg/mL (≈ 0.178 µM); MIC90 (Pichia kudriavzevii): 0.25 µg/mL (≈ 0.357 µM); MIC (Candida dubliniensis): 0.014 µg/mL (≈ 0.02 µM); MIC50 (Candida dubliniensis): 0.008 µg/mL (≈ 0.0114 µM); MIC90 (Candida dubliniensis): 0.03 µg/mL (≈ 0.0428 µM); MIC (Cryptococcus neoformans): 0.07 µg/mL (≈ 0.0999 µM); MIC50 (Cryptococcus neoformans): 0.06 µg/mL (≈ 0.0856 µM); MIC90 (Cryptococcus neoformans): 0.125 µg/mL (≈ 0.178 µM)
OC(Cn1cncn1)(Cn1cncn1)c1ccc(F)cc1F [FLUCONAZOLE]	1.41 µg/mL (≈ 4.6 µM)	1 µg/mL (≈ 3.27 µM)	4 µg/mL (≈ 13.1 µM)	2.64 µg/mL (≈ 8.62 µM)	2 µg/mL (≈ 6.53 µM)	4 µg/mL (≈ 13.1 µM)	4 µg/mL (≈ 13.1 µM)	4 µg/mL (≈ 13.1 µM)	8 µg/mL (≈ 26.1 µM)	2.14 µg/mL (≈ 6.99 µM)	2 µg/mL (≈ 6.53 µM)	4 µg/mL (≈ 13.1 µM)	7.46 µg/mL (≈ 24.4 µM)	4 µg/mL (≈ 13.1 µM)	16 µg/mL (≈ 52.2 µM)	32 µg/mL (≈ 104 µM)	16 µg/mL (≈ 52.2 µM)	256 µg/mL (≈ 836 µM)	1.15 µg/mL (≈ 3.75 µM)	0.5 µg/mL (≈ 1.63 µM)	MIC90 (Candida albicans): 16 µg/mL (≈ 52.2 µM); MIC (Pichia kudriavzevii): 84.5 µg/mL (≈ 276 µM); MIC50 (Pichia kudriavzevii): 64 µg/mL (≈ 209 µM); MIC90 (Pichia kudriavzevii): 128 µg/mL (≈ 418 µM); MIC (Candida dubliniensis): 0.43 µg/mL (≈ 1.4 µM); MIC50 (Candida dubliniensis): 0.25 µg/mL (≈ 0.816 µM); MIC90 (Candida dubliniensis): 0.5 µg/mL (≈ 1.63 µM); MIC (Cryptococcus neoformans): 4.59 µg/mL (≈ 15 µM); MIC50 (Cryptococcus neoformans): 4 µg/mL (≈ 13.1 µM); MIC90 (Cryptococcus neoformans): 16 µg/mL (≈ 52.2 µM)

From ChEMBL document CHEMBL1629527, “In vitro antifungal activities of bis(alkylpyridinium)alkane compounds against pathogenic yeasts and molds” (Antimicrob Agents Chemother, 2010)
